In publication PMC2699564 (Journal of medicinal chemistry, 2009):

How the values were obtained:
Colon-26 tumors = experiment: In vivo biodistribution of ^124I-labeled 1; set-up: species or system BALB/c mice; settings: for tumor uptake: Colon-26 tumor, ^124I-labeled, i.v.
How it was run: (§1)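 ¹²⁴I-labeled test compound (radiochemical purity >95%, in saline with 10% ethanol) given via tail vein at 15–200 μCi; 3–4 mice per compound/time point. Sacrificed at 24, 48, 72 and 96 h. Blood, tumor, heart, liver, spleen, kidney, lung, muscle, gut and stomach removed and weighed. Activity measured by gamma well counter; uptake expressed as %ID/g; mean of 3 or 4 mice.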

RIF tumors [1] = experiment: In vivo biodistribution of ^124I-labeled compounds; set-up: species or system C3H mice; settings: for tumor uptake compared among compounds 1-3 / tumor uptake: RIF tumor; for tumor uptake compared among compounds 1-3 / liver and spleen uptake compared among compounds 1-3: 24-96 h post injection; for tumor uptake: ^124I-labeled, i.v.; for liver and spleen uptake compared among compounds 1-3: C3H mice
How it was run: as §1

Colon-26 tumor = experiment: microPET imaging, RUV and relative tumor activity, Colon-26 tumor; type: in vivo
RIF tumors [2] = experiment: In vivo PDT efficacy; set-up: species or system C3H mice; settings: for tumor free mice (tumor cure) / tumor free mice (tumor cure) at day 60: 665 nm, 135 J/cm^2, 75 mW/cm^2 at 24 h post-injection, five mice/group; for toxicity (deaths post PDT): 135 J/cm^2, five mice/group
How it was run: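 Female C3H/HeJ mice received 2×10^5 RIF cells intradermally in HBSS lacking Ca²⁺/Mg²⁺. At 4–5 mm tumors, hair was removed and test compound given i.v. the day before light, at 0.5, 1.0 or 1.5 μmol/kg, five mice/group. At 24 h, mice were restrained unanaesthetised and tumor irradiated with dye laser at 665 nm: 1 cm², 75 mW/cm², 135 J/cm², 30 min. Mice were watched daily for weight loss, scabbing and regrowth; V = (L × W²)/2. Sacrificed at 400 mm³; cured if no regrowth by day 60.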

RIF tumor = experiment: microPET imaging, RUV and relative tumor activity, RIF tumor; type: in vivo
RIF cells = experiment: In vitro cell uptake by fluorescence, RIF cells; type: cell-based
How it was run: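 RIF cells incubated with test compound; cellular uptake read by fluorescence at 3 and 24 h post-incubation.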

[3] = system: radiation-induce fibrosarcoma (RIF) cells; experiment: In vitro photosensitizing efficacy; type: cell-based; settings: 24 h incubation, 0.25 μM (Figure 8), light 0-4 J/cm^2, MTT
Colon-26 cells = experiment: In vitro cell uptake, Colon-26 cells; type: cell-based

## CCC1=C(C)c2cc3[nH]c(cc4nc(c5c6[nH]c(cc1n2)c(C)c6C(=O)C5)[C@@H](CCC(=O)OC)[C@@H]4C)c(C)c3C(C)OCc1cccc([124I])c1 (some centres unmarked) [Compound 1, 3-{1′-(m-iodobenzyloxy)ethyl}pyropheophorbide-a methyl ester]
Colon-26 tumors; 72 h post injection
  tumor uptake in Colo-26 relative to RIF: 3 fold
  tumor uptake: 2.5 %ID/g
Colon-26 tumors; 96 h post injection
  tumor uptake in Colo-26 relative to RIF: 3 fold
  tumor uptake: 2.0 %ID/g
Colon-26 tumors; 24 h post injection
  tumor uptake: 4.6 %ID/g
Colon-26 tumors; 48 h post injection
  tumor uptake: 4.4 %ID/g
Colon-26 tumors; ^124I-labeled 1
  blood uptake, BALB/c vs C3H mice: slightly higher blood uptake in BALB/c mice than C3H mice
  uptake in other organs, BALB/c vs C3H mice: lower uptake in BALB/c mice than the C3H mice
RIF tumors [1]
  tumor uptake compared among compounds 1-3: highest tumor uptake value at 24 and 48 hrs time points
RIF tumors [1]; 24 h post injection
  tumor uptake: 4.1 %ID/g
RIF tumors [1]; 48 h post injection
  tumor uptake: 2.1 %ID/g
RIF tumors [1]; 72 h post injection
  tumor uptake: 0.8 %ID/g
RIF tumors [1]; 96 h post injection
  tumor uptake: 0.6 %ID/g
Colon-26 tumor; 24-96 h
  relative tumor activity over time: increasing relative quantity of activity in the tumor
Colon-26 tumor; after 48 hours of injection
  relative uptake value (RUV) compared with RIF tumor: higher RUV values than RIF tumor
RIF tumors [2]; 1.00 μmole/kg i.v.
  tumor free mice (tumor cure): one out of five mice was tumor free
RIF tumors [2]; 1.5 μmol/kg i.v.
  tumor free mice (tumor cure) at day 60: four out of five mice were tumor free
RIF tumor; RIF tumor, ^124I-1 about constant over three scans in 3 days
  relative tumor activity (tumor activity to whole body activity in image): ~0.035
RIF tumor; both tumor models (RIF and Colon-26), post injection
  time of best tumor contrast in PET images: 72 h

## CCC1=C(C)c2cc3[nH]c(cc4nc(c5c6[nH]c(cc1n2)c(C)c6C(=O)C5)[C@@H](CCC(=O)N[C@@H]1[C@@H](O)[C@H](O)[C@@H](CO)O[C@H]1O)[C@@H]4C)c(C)c3C(C)OCc1cccc([124I])c1 (some centres unmarked) [Compound 2, 3-{1′-(m-iodobenzyloxy)ethyl}-17[2]-(2-amino-2-deoxy)glucosamide-pyropheo phorbide-a]
RIF cells
  cell uptake compared to compound 1: higher uptake
RIF tumors [1]
  liver and spleen uptake compared among compounds 1-3: lower spleen and liver uptake than 3 but higher than that of 1
  tumor uptake compared among compounds 1-3: least tumor uptake among all compounds at all time points
[3]
  in vitro PDT efficacy compared to 1: more effective than the corresponding non-carbohydrate analog 1
RIF tumors [2]; 0.50 μmole/kg i.v.
  tumor free mice (tumor cure): one out of five mice was tumor free
RIF tumors [2]; 1.00 μmole/kg i.v.
  tumor free mice (tumor cure): two out of five mice were tumor free
RIF tumors [2]; 1.5 μmol/kg i.v.
  toxicity (deaths post PDT): two mice died within 24 h post PDT
  tumor free mice (tumor cure) at day 60: two out of remaining three mice were tumor free
Colon-26 cells
  cell uptake compared to compound 1: higher uptake

## CCC1=C(C)c2cc3[nH]c(cc4nc(c5c6[nH]c(cc1n2)c(C)c6C(=O)C5)[C@@H](CCC(=O)N[C@@H]1O[C@H](CO)[C@H](O)[C@H](O)[C@H]1O)[C@@H]4C)c(C)c3C(C)OCc1cccc([124I])c1 (some centres unmarked) [Compound 3, {1′-(m-iodobenzyloxy)ethyl}-17[2]-(1-amino-1-deoxy)galactosamide-pyro pheophorbide-a]
RIF cells
  cell uptake compared to compound 1: higher uptake
RIF tumors [1]
  liver and spleen uptake compared among compounds 1-3: considerably higher liver and spleen uptake at all time points
  tumor uptake compared among compounds 1-3: higher uptake values at the 72 and 96 hrs time points
[3]
  in vitro PDT efficacy compared to 1: more effective than the corresponding non-carbohydrate analog 1
RIF tumors [2]; 1.00 μmole/kg i.v.
  toxicity (deaths post PDT): all five mice died within 24h post PDT
RIF tumors [2]; 1.5 μmol/kg i.v.
  toxicity (deaths post PDT): all five mice died within 24 h post light treatment
Colon-26 cells
  cell uptake compared to compound 1: higher uptake
